Measurements: ChEMBL document CHEMBL4028914, “Structure-Based Design of 6-Chloro-4-aminoquinazoline-2-carboxamide Derivatives as Potent and Selective p21-Activated Kinase 4 (PAK4) Inhibitors” (J Med Chem, 2018)
pIC50, pKd, pKi: −log10 of the molar value. Active and inactive are the calls of the source. The calls are words filed in the database; no cut-off is given here.

Assays:
[1] = target: T1, Serine/threonine-protein kinase PAK 4 (Homo sapiens, UniProt O96013); experiment: Inhibition of human PAK4 kinase domain using coumarin and fluorescein-labeled ser/thr20 peptide as substrate preincubated for 15 mins followed by ATP addition measured after 60 mins by Z'-Lyte assay
Target sequence in this assay (O96013 whole entry, the tested form may be a part): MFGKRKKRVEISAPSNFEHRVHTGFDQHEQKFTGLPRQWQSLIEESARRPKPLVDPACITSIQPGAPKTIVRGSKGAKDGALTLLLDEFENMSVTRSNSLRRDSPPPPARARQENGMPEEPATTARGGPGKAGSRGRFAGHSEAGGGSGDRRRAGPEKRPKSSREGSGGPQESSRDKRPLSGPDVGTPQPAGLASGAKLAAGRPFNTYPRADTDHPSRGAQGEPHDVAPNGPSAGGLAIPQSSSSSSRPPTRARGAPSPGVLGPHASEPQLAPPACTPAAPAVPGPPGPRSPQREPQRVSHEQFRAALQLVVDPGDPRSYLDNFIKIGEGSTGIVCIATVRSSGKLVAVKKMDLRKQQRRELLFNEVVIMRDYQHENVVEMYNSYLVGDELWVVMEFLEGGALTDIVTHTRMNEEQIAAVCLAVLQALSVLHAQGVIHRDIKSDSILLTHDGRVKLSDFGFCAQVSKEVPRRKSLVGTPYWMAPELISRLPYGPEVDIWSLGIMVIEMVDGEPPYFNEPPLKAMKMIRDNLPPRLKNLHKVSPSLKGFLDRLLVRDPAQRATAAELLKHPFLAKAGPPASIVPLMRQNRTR

[2] = target: T1, Serine/threonine-protein kinase PAK 4; experiment: Binding affinity to human truncated PAK4 kinase domain assessed as change in melting temperature at 20 uM by SYPRO orange dye based differential scanning fluorimetry
Summary of the method: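 Melting-temperature shift of the compound–truncated PAK4 complex was measured by differential scanning fluorimetry, relative to the truncated PAK4 protein alone.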
Target sequence in this assay (O96013 whole entry, looked up, the tested form may be a part): as the sequence (O96013 whole entry, the tested form may be a part) above

[3] = target: T1, Serine/threonine-protein kinase PAK 4; experiment: Binding affinity to biotin-labeled human truncated PAK4 kinase domain by surface plasmon resonance assay
Summary of the method: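 Binding to the truncated PAK4 was measured by SPR with multiconcentration kinetic analysis. Kd was taken from a 1:1 binding model fit.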
Target sequence in this assay (O96013 whole entry, the tested form may be a part): as above

[4] = target: T2, Serine/threonine-protein kinase PAK 1 (Homo sapiens, UniProt Q13153); experiment: Inhibition of human PAK1 kinase domain using coumarin and fluorescein-labeled ser/thr19 peptide as substrate preincubated for 15 mins followed by ATP addition measured after 60 mins by Z'-Lyte assay
T2 sequence (Q13153 whole entry, the tested form may be a part): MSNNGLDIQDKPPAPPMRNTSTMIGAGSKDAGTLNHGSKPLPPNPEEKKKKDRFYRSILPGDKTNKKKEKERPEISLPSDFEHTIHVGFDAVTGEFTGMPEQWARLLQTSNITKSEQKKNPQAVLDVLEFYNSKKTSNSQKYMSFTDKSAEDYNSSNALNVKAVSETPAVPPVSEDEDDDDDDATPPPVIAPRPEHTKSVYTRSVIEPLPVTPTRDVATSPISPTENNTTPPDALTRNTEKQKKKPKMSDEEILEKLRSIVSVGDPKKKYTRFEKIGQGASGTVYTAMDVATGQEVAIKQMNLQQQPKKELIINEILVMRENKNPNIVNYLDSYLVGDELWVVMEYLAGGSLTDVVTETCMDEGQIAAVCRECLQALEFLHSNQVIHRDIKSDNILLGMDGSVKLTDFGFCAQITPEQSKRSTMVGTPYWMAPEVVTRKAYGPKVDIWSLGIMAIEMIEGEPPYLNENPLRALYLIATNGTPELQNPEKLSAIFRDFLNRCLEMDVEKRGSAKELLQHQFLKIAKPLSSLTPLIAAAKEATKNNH
Summary of the method: (§1)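 FRET-based Z′-Lyte kinase assay run per the kit instructions. Ki values are the average of at least two duplicate experiments; SEM < ±20%.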

Homo sapiens = species on record: Homo sapiens; experiment: Selectivity index, ratio of Ki for human PAK1 to Ki for human PAK4
Summary of the method: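 Ratio of PAK1 Ki to PAK4 Ki, both taken from the FRET-based Z′-Lyte assay.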

[5] = target: T2, Serine/threonine-protein kinase PAK 1; experiment: Inhibition of PAK1 (unknown origin)
[6] = target: T1, Serine/threonine-protein kinase PAK 4; experiment: Inhibition of PAK4 (unknown origin) using histone H3 as substrate
Target sequence in this assay (O96013 whole entry, the tested form may be a part): as the sequence (O96013 whole entry, the tested form may be a part) above

[7] = target: Serine/threonine-protein kinase PAK 5 (Homo sapiens, UniProt Q9P286); experiment: Inhibition of full length recombinant human His-tagged PAK5 […] expressed in Baculovirus expression system by Z'-Lyte assay
Serine/threonine-protein kinase PAK 5, sequence (Q9P286 whole entry, the tested form may be a part): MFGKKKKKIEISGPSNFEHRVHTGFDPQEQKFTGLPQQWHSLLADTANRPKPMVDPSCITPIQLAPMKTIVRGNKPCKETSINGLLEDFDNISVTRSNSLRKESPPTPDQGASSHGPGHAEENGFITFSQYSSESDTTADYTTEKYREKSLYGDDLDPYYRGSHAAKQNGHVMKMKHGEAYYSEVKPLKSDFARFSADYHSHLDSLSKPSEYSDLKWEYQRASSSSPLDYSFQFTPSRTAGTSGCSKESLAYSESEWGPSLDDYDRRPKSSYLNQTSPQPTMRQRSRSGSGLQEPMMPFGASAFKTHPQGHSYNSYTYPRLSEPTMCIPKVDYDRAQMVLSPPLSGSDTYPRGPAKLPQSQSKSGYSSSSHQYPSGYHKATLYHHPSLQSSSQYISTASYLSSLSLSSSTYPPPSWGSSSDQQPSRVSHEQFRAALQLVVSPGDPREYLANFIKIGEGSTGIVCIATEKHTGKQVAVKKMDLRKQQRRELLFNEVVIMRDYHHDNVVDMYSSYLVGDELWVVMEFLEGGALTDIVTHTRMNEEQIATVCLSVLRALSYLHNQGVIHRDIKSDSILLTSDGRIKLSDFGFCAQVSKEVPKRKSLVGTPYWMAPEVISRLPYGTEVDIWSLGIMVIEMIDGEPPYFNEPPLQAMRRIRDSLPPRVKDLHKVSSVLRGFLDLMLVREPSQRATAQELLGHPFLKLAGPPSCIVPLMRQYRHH

[8] = target: T1, Serine/threonine-protein kinase PAK 4; experiment: Inhibition of GST-tagged human PAK4 (295 to 591 residues) expressed in Baculovirus expression system by Z'-Lyte assay; summary of the method: as §1
Target sequence in this assay (O96013 whole entry, the tested form may be a part): as the sequence (O96013 whole entry, the tested form may be a part) above

NCI-H460 [9] = experiment: Antiinvasive activity against human NCI-H460 cells at 0.5 to 10 uM after 24 hrs by transwell assay; format: functional, cell-based
HEK293 [10] = experiment: Antiinvasive activity against human HEK293 cells at 0.5 to 10 uM after 24 hrs by transwell assay; format: functional, cell-based
[11] = target: T1, Serine/threonine-protein kinase PAK 4; experiment: Inhibition of human PAK4 in human A549 cells assessed as decrease in phosphorylation levels of LIMK1 by Western blotting method; format: cell-based
Target sequence in this assay (O96013 whole entry, looked up, the tested form may be a part): as the sequence (O96013 whole entry, the tested form may be a part) above

[12] = target: T1, Serine/threonine-protein kinase PAK 4; experiment: Inhibition of human PAK4 in human A549 cells assessed as decrease in phosphorylation of GEF-H1 at Ser810 residue up to 10 uM by Western blotting method; format: cell-based
Target sequence in this assay (O96013 whole entry, looked up, the tested form may be a part): as the sequence (O96013 whole entry, the tested form may be a part) above

HEK293 [13] = experiment: Antimigratory activity against human HEK293 cells at 0.5 to 10 uM after 24 hrs by transwell assay; format: functional, cell-based
A549 [14] = experiment: Antimigratory activity against human A549 cells at 0.5 to 10 uM after 48 hrs by wound healing assay; format: functional, cell-based
[15] = target: T1, Serine/threonine-protein kinase PAK 4; experiment: Inhibition of human PAK4 in human A549 cells assessed as decrease in phosphorylation levels of cofilin by Western blotting method; format: cell-based
Target sequence in this assay (O96013 whole entry, looked up, the tested form may be a part): as the sequence (O96013 whole entry, the tested form may be a part) above

A549 [16] = experiment: Antiproliferative activity against human A549 cells up to 72 hrs by MTT assay; format: functional, cell-based
[17] = target: T1, Serine/threonine-protein kinase PAK 4; experiment: Inhibition of human PAK4 in human A549 cells assessed as decrease in phosphorylation levels of PAK4 at Ser474 residue by Western blot method; format: cell-based
Target sequence in this assay (O96013 whole entry, looked up, the tested form may be a part): as the sequence (O96013 whole entry, the tested form may be a part) above

[18] = target: T1, Serine/threonine-protein kinase PAK 4; experiment: Inhibition of human PAK4 in human A549 cells assessed as decrease in MMP2 expression up to 10 uM by Western blotting method; format: cell-based
Target sequence in this assay (O96013 whole entry, looked up, the tested form may be a part): as the sequence (O96013 whole entry, the tested form may be a part) above

A549 [19] = experiment: Antiinvasive activity against human A549 cells at 0.5 to 10 uM after 24 hrs by transwell assay; format: functional, cell-based
A549 [20] = experiment: Antimigratory activity against human A549 cells at 0.5 to 10 uM after 24 hrs by transwell assay; format: functional, cell-based
[21] = target: T1, Serine/threonine-protein kinase PAK 4; experiment: Inhibition of GST-tagged human PAK4 (295 to 591 residues) expressed in Baculovirus expression system at 0.1 uM by Z'-Lyte assay relative to control
NCI-H460 [22] = experiment: Antimigratory activity against human NCI-H460 cells at 0.5 to 10 uM after 24 hrs by transwell assay; format: functional, cell-based

Compound | pKi [1] | pKi [4] | Ratio Ki (Homo sapiens) | other results
Cn1cnc(Nc2nc(N3CCC(N)CC3)nc3ccc(Cl)cc23)c1 | 6.15 | < 5.00 | > 14 | ΔTm [2]: 0.5 °C; pKd [3]: 6.81
Cc1cc(Nc2nc(C(=O)N3CCC(C)(N)CC3)nc3ccc(Cl)cc23)n[nH]1 | 6.17 |  |  | 
Cc1cc(Nc2nc(C(=O)N3CCNC[C@H]3C)nc3ccc(Cl)cc23)n[nH]1 | 6.82 | < 5.34 | > 30 | 
Cc1cc(Nc2nc(C(=O)N3CCOCC3)nc3ccc(Cl)cc23)n[nH]1 | 5.66 |  |  | pKd [3]: 5.71
Cc1cc(Nc2nc(C(=O)N3CCN[C@H](C)C3)nc3ccc(Cl)cc23)n[nH]1 | 7.29 | < 5.00 | > 196 | 
O=C(c1nc(Nc2cc(C3CC3)[nH]n2)c2cc(Cl)ccc2n1)N1CCNCC1 | 7.80 | 5.56 | 172 | pKd [3]: 7.80
Cc1cc(Nc2nc(C(=O)NC3CCNCC3)nc3ccc(Cl)cc23)n[nH]1 | 6.49 |  |  | 
Cc1cc(Nc2nc(C(=O)N3CCC(O)CC3)nc3ccc(Cl)cc23)n[nH]1 | 5.42 |  |  | 
C[C@H]1CN(C(=O)c2nc(Nc3cc(C4CC4)[nH]n3)c3cc(Cl)ccc3n2)CCN1 | 7.55 | 6.16 | 25 | 
Cc1cc(Nc2nc(C(=O)N(C)C3CCCNC3)nc3ccc(Cl)cc23)n[nH]1 (racemic) | 5.79 |  |  | 
CC[C@@H]1CN(C(=O)c2nc(Nc3cc(C4CC4)[nH]n3)c3cc(Cl)ccc3n2)CCN1 | 8.22 | 6.43 | 61 | 
Cc1cc(Nc2nc(C(=O)N3CCN[C@@H](C)C3)nc3ccc(Cl)cc23)n[nH]1 | 6.51 | < 5.34 | > 15 | 
C[C@@H]1CNCCN1C(=O)c1nc(Nc2cc(C3CC3)[nH]n2)c2cc(Cl)ccc2n1 | 7.77 | 5.68 | 122 | 
CC(C)n1cnc(Nc2nc(N3CCC(N)CC3)nc3ccc(Cl)cc23)c1 | 6.05 |  |  | 
C[C@@H]1CN(C(=O)c2nc(Nc3cc(C4CC4)[nH]n3)c3cc(F)ccc3n2)CCN1 | 7.80 | 6.30 | 31 | 
NC1CCN(c2nc(Nc3cn(C4CC4)cn3)c3cc(Cl)ccc3n2)CC1 | 6.19 |  |  | 
NC1CCN(c2nc(Nc3cc(C4CC4)[nH]n3)c3cc(Cl)ccc3n2)CC1 | 7.80 | 6.54 | 19 | pKd [3]: 8.22
Cc1cc(Nc2nc(N3CCC(N)CC3)nc3ccc(Cl)cc23)n[nH]1 | 7.00 | 5.72 | 18 | pKd [3]: 7.37
Cc1cc(Nc2nc(C(=O)N(C)C3CCNCC3)nc3ccc(Cl)cc23)n[nH]1 | 6.24 |  |  | 
C[C@@H]1CN(C(=O)c2nc(Nc3cc(C4CC4)[nH]n3)c3ccc(Cl)cc3n2)CCN1 | 8.15 | 6.40 | 57 | 

Compound | pKi [1] | pKi [4] | Ratio Ki (Homo sapiens) | other results
Cc1cc(Nc2nc(C(=O)N3CCC(N)CC3)nc3ccc(Cl)cc23)n[nH]1 | 6.45 |  |  | 
CNC1CCN(C(=O)c2nc(Nc3cc(C)[nH]n3)c3cc(Cl)ccc3n2)CC1 | 6.17 |  |  | 
COc1cccc(Nc2nc(NCC3CCCO3)c3ccccc3n2)c1 (configuration not stated) |  |  |  | pIC50 [5]: 4.32; pIC50 [6]: 4.83
CC(C)c1cc(Nc2nc(N3CCC(N)CC3)nc3ccc(Cl)cc23)n[nH]1 | 7.11 |  |  | 
C[C@@H]1CN(C(=O)c2nc(Nc3cc(C4CC4)[nH]n3)c3ccccc3n2)CCN1 | 7.77 | 5.97 | 63 | 
Cc1cc(Nc2nc(C(=O)N3CCNCC3)nc3ccc(Cl)cc23)n[nH]1 | 7.35 | < 5.00 | > 222 | pKd [3]: 7.18
Cc1cc(Nc2nc(C(=O)N3CCC(C)(O)CC3)nc3ccc(Cl)cc23)n[nH]1 | 5.41 |  |  | 
NC1CCN(c2nc(Nc3cn(-c4ccccc4)cn3)c3cc(Cl)ccc3n2)CC1 | 5.84 |  |  | 
C[C@@H]1CN(C(=O)c2nc(Nc3cc(C4CC4)[nH]n3)c3cc(Cl)ccc3n2)CCN1 [listing 1 of 2 here] |  | 5.51 |  | pIC50 [7]: 7.82; pIC50 [8]: 7.95
NC1CCN(c2nc(Nc3cc(-c4ccccc4)[nH]n3)c3cc(Cl)ccc3n2)CC1 | 6.59 |  |  | 
CC1CN(C(=O)c2nc(Nc3cc(C4CC4)[nH]n3)c3cc(Cl)ccc3n2)CC(C)N1 (mixture of isomers) | 6.94 | < 5.34 | > 40 | 
Cc1cc(Nc2nc(C(=O)N3CCNC[C@@H]3C)nc3ccc(Cl)cc23)n[nH]1 | 6.66 | < 5.34 | > 21 | 
C[C@H]1CNCCN1C(=O)c1nc(Nc2cc(C3CC3)[nH]n2)c2cc(Cl)ccc2n1 | 7.59 | 6.42 | 15 | 
Cc1cc(Nc2nc(C(=O)N3CC(C)NC(C)C3)nc3ccc(Cl)cc23)n[nH]1 (mixture of isomers) | 6.92 |  |  | 
Cc1cc(Nc2nc(C(=O)NC3CNC3)nc3ccc(Cl)cc23)n[nH]1 | 6.11 |  |  | 
COc1ccc2nc(C(=O)N3CCN[C@H](C)C3)nc(Nc3cc(C4CC4)[nH]n3)c2c1 | 7.44 | < 5.34 | > 126 | 
Cc1cc(Nc2nc(C(=O)N3CCNC(=O)C3)nc3ccc(Cl)cc23)n[nH]1 | 5.62 |  |  | 
C[C@@H]1CN(C(=O)c2nc(Nc3cc(C4CC4)[nH]n3)c3cc(Cl)ccc3n2)CCN1 [listing 2 of 2 here] |  |  | 346 | Activity (NCI-H460 [9]): inactive; Activity (HEK293 [10]): inactive; inhibition [11]: Dose-dependent effect; inhibition [12]: Active; Activity (HEK293 [13]): inactive; Activity (A549 [14]): Active; inhibition [15]: Dose-dependent effect; Activity (A549 [16]): Active; inhibition [17]: Dose-dependent effect; inhibition [18]: Active; Activity (A549 [19]): Active; Activity (A549 [20]): Active; inhibition [21]: > 80%; Activity (NCI-H460 [22]): inactive
C[C@@H]1CN(C(=O)c2nc(Nc3cc(C4CC4)[nH]n3)c3cc(Br)ccc3n2)CCN1 | 7.96 | 5.68 | 190 | 
Cc1cc(Nc2nc(C(=O)N3CCN(C)CC3)nc3ccc(Cl)cc23)n[nH]1 | 6.11 |  |  | 
